Structures are written as SMILES. A value given as a limit tells only on which side of the number the result lay.

In the first assay the test system is PC-12. Kind of assay: Cytoprotective activity on rat tunicamycin treated rat pheochromocytoma cell line PC12 from apoptosis induced by Endoplasmic reticulum stress; NA = Not active upto 100 uM. The class given is functional, cell-based. The method in brief:
(§1)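 PC12 cells exposed to tunicamycin (ER-stress inducer) together with graded compound doses for 37 h; viability read as cellular ATP content. Positive control: zVAD.fmk 100 µM. EC50 taken as concentration giving half-maximal rescue from cell death relative to the Tm-only control.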
As for `O=C(/C=C/c1ccccc1)NC(NC(=S)Nc1cnc2ccccc2c1)C(Cl)(Cl)Cl` (stereo unspecified), the EC50 (in general, the concentration that produces a half-maximal response) was “Not Active”. Turning to `CCOC(=O)C(/N=C(\S)Nc1ccccn1)NC(=O)/C=C/c1ccccc1` (stereo unspecified), the concentration giving a half-maximal response (EC50) result is given as “Not Active”. On the same count and under the same terms, the value for `CCCCOc1ccc(/C=C/C(=O)NC(/N=C(\S)Nc2ccccn2)C(Cl)(Cl)Cl)cc1` (stereo unspecified) was “Not Active”. For the compound `CC(C)=CC(=O)NC(/N=C(\S)Nc1ccccn1)C(Cl)(Cl)Cl` (stereo unspecified), the EC50 entry is recorded as “Not Active”. Consider `O=C(/C=C/c1ccccc1)NC1CSC(Nc2ccccn2)=N1` (stereo unspecified), for which the 50% effective concentration (EC50) result was “Not Active”. For `O=C(/C=C/c1ccccc1)NC(CO)/N=C(\S)Nc1ccccn1` (stereo unspecified), the EC50 entry is recorded as “Not Active”. `O=C(NC(NC(=S)Nc1ccccn1)C(Cl)(Cl)Cl)c1ccccc1` (stereo unspecified): the EC50 entry is recorded as “Not Active”.

The next assay deals with PC-12. Kind of assay: Cytoprotective activity on rat tunicamycin treated rat pheochromocytoma cell line PC12 from apoptosis induced by Endoplasmic reticulum stress; TX=Toxic. The class given is functional, cell-based. In outline:
as §1
`O=C(/C=C/c1ccccc1)NC(/N=C(\S)Nc1ccccn1)C(F)(F)F` (stereo unspecified): the EC50 result is on record as “Toxic”. On the same count and under the same terms, the value for `O=C(/C=C/c1ccccc1)NNC(=S)Nc1ccccn1` was “Toxic”. Same read-out and setting: the value for `O=C(/C=C/c1ccccc1)NCCNC(=S)Nc1ccccn1` was “Toxic”.

The test system of another assay is PC-12. Kind of assay: Cytoprotective activity on rat tunicamycin treated rat pheochromocytoma cell line PC12 from apoptosis induced by Endoplasmic reticulum stress. The class given is functional, cell-based. The method in brief: as §1
As for `O=C(/C=C/c1ccc(Br)cc1)NC(NC(=S)Nc1ccccn1)C(Cl)(Cl)Cl` (stereo unspecified), the EC50 came to 50 µM. Still for that read-out and setting: next, `O=C(/C=C/c1ccccc1)NC(NC(=S)Nc1cccc2cccnc12)C(Cl)(Cl)Cl` (stereo unspecified) [SALUBRINAL]: 15 µM.

In turn, `O=C(/C=C/c1ccccc1C(F)(F)F)NC(/N=C(\S)Nc1ccccn1)C(Cl)(Cl)Cl` (stereo unspecified) came in with an EC50 of 38 µM.

The compound `Nc1ccc(/C=C/C(=O)NC(/N=C(\S)Nc2ccccn2)C(Cl)(Cl)Cl)cc1` (stereo unspecified) yielded a half-maximal effective concentration (EC50) of 56 µM. Same read-out and setting: the value for `O=C(/C=C/c1ccccc1)NC(NC(=S)Nc1ccccn1)C(Cl)Cl` (stereo unspecified) was 75 µM. The same measure, in the same setting: next, `O=C(/C=C/c1ccccc1)NC(NC(=S)Nc1ccccn1)C(Br)(Br)Br` (stereo unspecified): 51 µM; `O=C(CCc1ccccc1)NC(NC(=S)Nc1ccccn1)C(Cl)(Cl)Cl` (stereo unspecified): 33 µM; `O=C(/C=C/c1cccnc1)NC(NC(=S)Nc1ccccn1)C(Cl)(Cl)Cl` (stereo unspecified): 30 µM. In the case of `O=C(/C=C/c1ccccc1)NC(NC(=S)NC(=O)c1ccccc1)C(Cl)(Cl)Cl` (stereo unspecified), the concentration for a half-maximal effect (EC50) was > 100 µM.

`CCCC/N=C(\S)NC(NC(=O)/C=C/c1ccccc1)C(Cl)(Cl)Cl` (stereo unspecified): the EC50 came out at 24 µM. Regarding `O=C(/C=C/C1CCCCC1)NC(NC(=S)Nc1ccccn1)C(Cl)(Cl)Cl` (stereo unspecified), a half-maximal response (EC50) required 29 µM. As to `O=C(/C=C/c1ccccc1Cl)NC(NC(=S)Nc1ccccn1)C(Cl)(Cl)Cl` (stereo unspecified), the concentration giving a half-maximal response (EC50) was determined as 40 µM.

With `O=C(/C=C/c1ccc([N+](=O)[O-])cc1)NC(/N=C(\S)Nc1ccccn1)C(Cl)(Cl)Cl` (stereo unspecified), the EC50 is 28 µM. Regarding `O=C(/C=C/c1cccs1)NC(NC(=S)Nc1ccccn1)C(Cl)(Cl)Cl` (stereo unspecified), the concentration for a half-maximal effect (EC50) was determined as 41 µM. The same measure, in the same setting: next, `O=C(/C=C/c1ccccc1)NC(NC(=S)Nc1ccccn1)C(Cl)(Cl)Cl` (stereo unspecified): 40 µM; `O=C(/C=C/c1ccc(F)cc1F)NC(/N=C(\S)Nc1ccccn1)C(Cl)(Cl)Cl` (stereo unspecified): 72 µM.

The record behind these values is ChEMBL document CHEMBL1142792, “Structure-activity relationship studies of salubrinal lead to its active biotinylated derivative” (Bioorg Med Chem Lett, 2005).
